According to PMC5200953 (Dalton transactions (Cambridge, England : 2003), 2015):
“Also recorded” adds a separate entry of the source.

Key:
[1] = PET/CT imaging at 2 h p.i. in mice bearing sstr2-transfected HCT116 xenografts; type: in vivo; settings: mouse, tumour, tumour standard uptake value (SUV), n = 2
Summary of the method: (§1)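 PET/CT imaging was done at 2 h p.i. with the 64Cu-labelled test conjugate. Mice bore subcutaneously implanted sstr2-transfected HCT116 xenografts. The blocked mouse was co-administered Y3-TATE (10 mg/kg). Tumour standard uptake value (SUV) was read from the images.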

[2] = test system: sstr2-transfected HCT116 tumours; assay: as above; type: in vivo; settings: with the exception of kidneys
Summary of the method: as §1

[3] = test system: sstr2-transfected HCT116 cells; assay: Cellular internalization assay; type: cell-based
[4] = Biodistribution in mice bearing subcutaneous sstr2-transfected HCT116 tumours; type: in vivo; settings: mouse, n = 4; for tissue uptake at 1 h: 1 h p.i.; for tissue uptake at 4 h: 4 h p.i.; for tissue uptake at 24 h: 24 h p.i.
Summary of the method: (§2)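 Mice with subcutaneous sstr2-transfected HCT116 tumours received the 64Cu-labelled test conjugate. Activity was measured in blood, liver, kidney, muscle, bone, adrenal, pancreas and tumour at 1, 4 and 24 h p.i. A blocking group received co-administered Y3-TATE, assessed at 4 h p.i. Tumour-to-blood, -muscle, -kidney and -liver ratios were calculated. n = 4 per group; P-values were reported for group comparisons.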

[5] = test system: sstr2-transfected HCT116 tumours; assay: as above; type: in vivo
Summary of the method: as §2

For C[C@@H](O)[C@H](NC(=O)[C@@H]1CSSC[C@H](NC(=O)[C@@H](Cc2ccccc2)NC(=O)Cn2cc(CN3CCCN4CCN(CCCN(CP(=O)(O)O)CC4)CC3)nn2)C(=O)N[C@@H](Cc2ccc(O)cc2)C(=O)N[C@H](Cc2c[nH]c3ccccc23)C(=O)N[C@@H](CCCCN)C(=O)N[C@@H]([C@@H](C)O)C(=O)N1)C(=O)O (64Cu complex, metal not drawn) [Compound 6], which SUV at 2 h [1] is on record?
Its SUV at 2 h is 2.25 ± 0.49 SUV.

What about the “tumour uptake and contrast by PET/CT, in words” value [2] of the same molecule?
Its value is “excellent tumour uptake and contrast”.

What about the internalized ([3]; after 4 h, sstr2-transfected HCT116 cells) of the same molecule?
Its internalized is 38 %ID/mg protein.

And the “surface bound, and thus internalized 6, blocked by excess Y3-TATE” value ([3]; cells pre-incubated with excess Y3-TATE, P < 0.0001, n = 3)?
The value was “More than 95%”.

What about the “internalization, in words” value ([3]; sstr2-transfected HCT116 cells) of the same molecule?
Its value is “internalized rapidly and specifically; also recorded: quickly bound to the cell surface, and was steadily internalized”.

What about the tissue uptake at 1 h ([4]; adrenal, Adrenal uptake) of the same molecule?
The tissue uptake at 1 h was 1.14 ± 0.46 %ID/g.

And the tissue uptake at 4 h ([4]; adrenal, Adrenal uptake, blocked with co-administration of Y3-TATE)?
The tissue uptake at 4 h was 0.37 ± 0.05 %ID/g.

What about the tissue uptake at 4 h ([4]; adrenal, Adrenal uptake) of the same molecule?
Its tissue uptake at 4 h is 1.24 ± 0.4 %ID/g.

And the tissue uptake at 1 h ([4]; blood, Blood uptake)?
The tissue uptake at 1 h was 0.34 ± 0.13 %ID/g.

What about the tissue uptake at 4 h ([4]; blood, Blood uptake, blocked with co-administration of Y3-TATE) of the same molecule?
Its tissue uptake at 4 h is 0.22 ± 0.04 %ID/g.

And the tissue uptake at 4 h ([4]; blood, Blood uptake)?
The tissue uptake at 4 h was 0.2 ± 0.03 %ID/g.

What about the tissue uptake at 24 h ([4]; blood, Blood uptake) of the same molecule?
The tissue uptake at 24 h was 0.15 ± 0.06 %ID/g.

And the tissue uptake at 1 h ([4]; bone, Bone uptake)?
Its tissue uptake at 1 h is 0.46 ± 0.16 %ID/g.

And the tissue uptake at 4 h ([4]; bone, Bone uptake, blocked with co-administration of Y3-TATE)?
Its tissue uptake at 4 h is 0.2 ± 0.04 %ID/g.

What about the tissue uptake at 4 h ([4]; bone, Bone uptake) of the same molecule?
The tissue uptake at 4 h was 0.5 ± 0.24 %ID/g.

And the tissue uptake at 24 h ([4]; bone, Bone uptake)?
Its tissue uptake at 24 h is 0.35 ± 0.1 %ID/g.

And the tissue uptake at 1 h ([4]; kidney, Kidney uptake)?
The tissue uptake at 1 h was 15.9 ± 3.03 %ID/g.

What about the tissue uptake at 4 h ([4]; kidney, Kidney uptake, blocked with co-administration of Y3-TATE) of the same molecule?
The tissue uptake at 4 h was 16.1 ± 5.03 %ID/g.

And the tissue uptake at 4 h ([4]; kidney, Kidney uptake)?
The tissue uptake at 4 h was 21 ± 2.84 %ID/g.

What about the tissue uptake at 24 h ([4]; kidney, Kidney uptake) of the same molecule?
The tissue uptake at 24 h was 14.7 ± 2.53 %ID/g.

What about the tissue uptake at 1 h ([4]; liver, Liver uptake) of the same molecule?
The tissue uptake at 1 h was 1.13 ± 0.16 %ID/g.

What about the tissue uptake at 4 h ([4]; liver, Liver uptake, blocked with co-administration of Y3-TATE) of the same molecule?
The tissue uptake at 4 h was 1.32 ± 0.3 %ID/g.

And the tissue uptake at 4 h ([4]; liver, Liver uptake)?
Its tissue uptake at 4 h is 1.3 ± 0.1 %ID/g.

What about the tissue uptake at 24 h ([4]; liver, Liver uptake) of the same molecule?
Its tissue uptake at 24 h is 1.05 ± 0.1 %ID/g.

And the tissue uptake at 1 h ([4]; muscle, Muscle uptake)?
The tissue uptake at 1 h was 0.22 ± 0.15 %ID/g.

What about the tissue uptake at 4 h ([4]; muscle, Muscle uptake, blocked with co-administration of Y3-TATE) of the same molecule?
The tissue uptake at 4 h was 0.09 ± 0.03 %ID/g.

What about the tissue uptake at 4 h ([4]; muscle, Muscle uptake) of the same molecule?
Its tissue uptake at 4 h is 0.07 ± 0.02 %ID/g.

What about the tissue uptake at 24 h ([4]; muscle, Muscle uptake) of the same molecule?
The tissue uptake at 24 h was 0.06 %ID/g.

What about the tissue uptake at 1 h ([4]; pancreas, Pancreas uptake) of the same molecule?
Its tissue uptake at 1 h is 6.71 ± 0.22 %ID/g.

What about the tissue uptake at 4 h ([4]; pancreas, Pancreas uptake, blocked with co-administration of Y3-TATE) of the same molecule?
The tissue uptake at 4 h was 0.3 ± 0.07 %ID/g.

What about the tissue uptake at 4 h ([4]; pancreas, Pancreas uptake) of the same molecule?
Its tissue uptake at 4 h is 4.41 ± 0.95 %ID/g.

And the tissue uptake at 24 h ([4]; pancreas, Pancreas uptake)?
The tissue uptake at 24 h was 1.84 ± 0.64 %ID/g.

And the tissue uptake at 1 h ([4]; tumour, Tumour uptake)?
The tissue uptake at 1 h was 4.73 ± 1.17 %ID/g.

What about the tissue uptake at 4 h ([4]; tumour, Tumour uptake, blocked with co-administration of Y3-TATE) of the same molecule?
Its tissue uptake at 4 h is 0.69 ± 0.22 %ID/g.

And the tissue uptake at 4 h ([4]; tumour, Tumour uptake)?
The tissue uptake at 4 h was 7.54 ± 1.43 %ID/g.

And the tissue uptake at 24 h ([4]; tumour, Tumour uptake)?
The tissue uptake at 24 h was 4.39 ± 1.71 %ID/g.

What about the “kidney uptake, in words” value ([5]; 1, 4, and 24 h p.i.) of the same molecule?
Its value is “consistently high uptake”.

And the “uptake in sstr2-expressing organs (adrenal, pancreas, tumour), in words” value ([5]; 1, 4, and 24 h p.i.)?
Its value is “high tracer uptake”.

And the “blocking of tumour uptake by co-administered Y3-TATE” value ([5]; 4 h p.i., P < 0.0001, n = 4)?
The value was 91%.

What about the “blocking of adrenal uptake by co-administered Y3-TATE” value ([5]; 4 h p.i., P = 0.0051, n = 4) of the same molecule?
The value was 70%.

What about the “in vivo stability of the copper complex, in words” value ([5]; inferred from relatively low liver activity) of the same molecule?
The value was “reasonable in vivo stability”.

What about the “time of maximum tumour uptake” value ([5]; p.i., n = 4) of the same molecule?
Its value is 4 h.
